The values below come from ChEMBL document CHEMBL4190321, “Novel 4/3-((4-oxo-5-(2-oxoindolin-3-ylidene)thiazolidin-2-ylidene)amino) benzenesulfonamides: Synthesis, carbonic anhydrase inhibitory activity, anticancer activity and molecular modelling studies” (Eur J Med Chem, 2017).

By Ki is commonly meant a measure of affinity in units of concentration, obtained from inhibition or displacement. For orientation: IC50 means the concentration that gives 50% inhibition.

Assay [1] deals with Carbonic anhydrase 9 (Homo sapiens, UniProt Q16790). The assay can be described thus: Inhibition of human transmembrane carbonic anhydrase 9 by stopped-flow CO2 hydrase assay.
Assay [2] deals with Caco-2. The assay can be described thus: Antiproliferative activity against human Caco2 cells by MTT assay. In general terms: Tetrazolium dyes change colour on reduction, which living cells bring about.
The subject of assay [3] is MCF7. The assay can be described thus: Antiproliferative activity against human MCF7 cells by MTT assay.
Assay [4] concerns the target Carbonic anhydrase 4 (Homo sapiens, UniProt P22748). The assay can be described thus: Inhibition of human transmembrane carbonic anhydrase 4 by stopped-flow CO2 hydrase assay.
Assay [5] has as its system MCF7. The assay can be described thus: Induction of apoptosis in human MCF7 cells assessed as decrease in Bcl-2 expression at IC50 by ELISA relative to control. More on the design: scale not given: the % may be the effect or the level left. Format: functional. An outline of the steps:
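MCF-7 cells were treated alongside a 1% DMSO control. Bcl-2 protein was measured with a colorimetric ELISA kit and reported in ng/ml. Data are mean ± SD of three separate experiments, and significance versus control was set at P < 0.05.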
(In general: In an ELISA, binding on a coated surface is turned into a signal by an enzyme label.)

For assay [6], the target named is Carbonic anhydrase 1 (Homo sapiens, UniProt P00915). The assay can be described thus: Inhibition of human cytosolic carbonic anhydrase 1 by stopped-flow CO2 hydrase assay.
The target in assay [7] is Carbonic anhydrase 2 (Homo sapiens, UniProt P00918). Put plainly: Inhibition of human cytosolic carbonic anhydrase 2 by stopped-flow CO2 hydrase assay.

Sequence of Carbonic anhydrase 4 (P22748 whole entry): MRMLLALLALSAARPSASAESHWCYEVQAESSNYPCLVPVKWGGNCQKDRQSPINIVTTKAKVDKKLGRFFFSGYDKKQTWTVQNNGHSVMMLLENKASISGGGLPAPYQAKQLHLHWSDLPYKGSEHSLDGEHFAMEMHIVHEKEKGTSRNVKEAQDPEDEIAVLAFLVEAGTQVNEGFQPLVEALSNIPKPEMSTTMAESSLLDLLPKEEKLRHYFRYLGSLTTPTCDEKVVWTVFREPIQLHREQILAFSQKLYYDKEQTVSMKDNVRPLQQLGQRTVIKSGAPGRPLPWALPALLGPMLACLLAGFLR
Sequence of Carbonic anhydrase 1 (P00915 whole entry): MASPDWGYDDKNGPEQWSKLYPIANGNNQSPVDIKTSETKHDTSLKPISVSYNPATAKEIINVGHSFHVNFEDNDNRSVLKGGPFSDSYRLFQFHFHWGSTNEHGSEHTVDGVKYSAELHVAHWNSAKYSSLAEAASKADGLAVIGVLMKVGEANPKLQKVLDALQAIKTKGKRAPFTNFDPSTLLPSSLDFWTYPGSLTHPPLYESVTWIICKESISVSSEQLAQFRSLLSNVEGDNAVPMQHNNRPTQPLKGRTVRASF

As for `NS(=O)(=O)c1ccc(NC2=NC(=O)CS2)cc1`, in assay [1], affinity was put at a Ki of 0.0045 µM.

`NS(=O)(=O)c1cccc(/N=C2\NC(=O)/C(=C3/C(=O)Nc4ccc(Cl)cc43)S2)c1`: the half-maximal inhibitory concentration (IC50) in assay [2] was 5.87 µM; in assay [3], above 200 µM. The Ki in assay [1] is 0.062 µM.

For `NS(=O)(=O)c1cccc(/N=C2\NC(=O)/C(=C3/C(=O)Nc4ccc([N+](=O)[O-])cc43)S2)c1`, the concentration for half-maximal inhibition (IC50) in assay [2] was 20.6 µM; in assay [3], above 200 µM. In assay [1], affinity was put at a Ki of 0.048 µM.

Turning to `COc1ccc2c(c1)/C(=C1/S/C(=N/c3ccc(S(N)(=O)=O)cc3)NC1=O)C(=O)N2`, the half-inhibitory concentration (IC50) in assay [2] is 98.3 µM; in assay [3], 125 µM. In addition, the Ki in assay [4] is above 10 µM; in assay [1] it was 0.0231 µM.

`Cc1cc(C)c2c(c1)/C(=C1/S/C(=N/c3ccc(S(N)(=O)=O)cc3)NC1=O)C(=O)N2`: the figures for the IC50 in assay [2] and in assay [3] were 146 µM and above 200 µM, respectively. The compound further yielded a Ki in assay [1] of 0.1 µM.

Regarding `NS(=O)(=O)c1cccc(/N=C2\NC(=O)/C(=C3/C(=O)Nc4ccccc43)S2)c1`, the figures for the IC50 in assay [2] and in assay [3] were 12.1 µM and above 200 µM, respectively. This compound also gave a Ki in assay [1] of 0.0161 µM.

Take `CN1C(=O)/C(=C2\S/C(=N/c3ccc(S(N)(=O)=O)cc3)NC2=O)c2cc(Br)ccc21`: the IC50 is 13.2 µM in assay [2] and 196 µM in assay [3]. Also, in assay [1], the Ki came out at 0.0389 µM.

Consider `NS(=O)(=O)c1cccc(/N=C2\NC(=O)CS2)c1`, for which, in assay [1], the affinity corresponds to a Ki of 0.0177 µM.

Take `NS(=O)(=O)c1ccc(/N=C2\NC(=O)/C(=C3/C(=O)Nc4ccc(Cl)cc43)S2)cc1`: the IC50 in assay [2] came out at 20.3 µM; in assay [3] it was 3.96 µM. Further, in assay [5], the Activity is listed as 45%. This compound came in with a Ki in assay [1] of 0.0624 µM.

As for `NS(=O)(=O)c1cccc(/N=C2\NC(=O)/C(=C3/C(=O)N(Cc4ccccc4)c4ccccc43)S2)c1`, the IC50 in assay [2] is 103 µM; in assay [3], above 200 µM. The same compound came in with an inhibitory constant (Ki) in assay [1] of 0.17 µM.

`Cc1ccc2c(c1)/C(=C1/S/C(=N/c3ccc(S(N)(=O)=O)cc3)NC1=O)C(=O)N2`: the IC50 in assay [2] was 174 µM; in assay [3], above 200 µM. In assay [1], this compound displayed a Ki of 0.0721 µM.

In the case of `NS(=O)(=O)c1ccc(/N=C2\NC(=O)/C(=C3/C(=O)N(Cc4ccccc4)c4ccc(Cl)cc43)S2)cc1`, the IC50 in assay [2] was 13.7 µM; in assay [3], 124 µM. Moreover, the affinity in assay [1] corresponds to a Ki of 0.0906 µM.

For the compound `CN1C(=O)/C(=C2\S/C(=N/c3ccc(S(N)(=O)=O)cc3)NC2=O)c2cc(Cl)ccc21`, the IC50 in assay [2] is 42.3 µM; in assay [3] it was above 200 µM. The compound also yielded an inhibition constant (Ki) in assay [1] of 0.123 µM.

For `NS(=O)(=O)c1ccc(/N=C2\NC(=O)/C(=C3/C(=O)Nc4ccc(F)cc43)S2)cc1`, the IC50 in assay [2] turned out to be 59.9 µM; in assay [3], 20.5 µM. The Ki in assay [1] was 0.0266 µM.

In the case of `NS(=O)(=O)c1cccc(/N=C2\NC(=O)/C(=C3/C(=O)Nc4ccc(Br)cc43)S2)c1`, the IC50 in assay [2] is 10.8 µM; in assay [3], above 200 µM. Also, the inhibitory constant (Ki) in assay [1] is 0.0159 µM.

Consider `COc1ccc2c(c1)/C(=C1/S/C(=N/c3cccc(S(N)(=O)=O)c3)NC1=O)C(=O)N2`, for which the IC50 was 8.39 µM in assay [2] and above 200 µM in assay [3]. This compound came in with a Ki in assay [1] of 0.0247 µM.

`NS(=O)(=O)c1ccc(/N=C2\NC(=O)/C(=C3/C(=O)Nc4ccc(Br)cc43)S2)cc1`: the IC50 in assay [2] was found to be 42.3 µM; in assay [3], 11.3 µM. Besides, the Ki in assay [1] turned out to be 0.0666 µM.

With `NS(=O)(=O)c1ccc(/N=C2\NC(=O)/C(=C3/C(=O)N(Cc4ccccc4)c4ccccc43)S2)cc1`, the 50% inhibitory concentration (IC50) in assay [2] and in assay [3] was above 200 µM in each case. Besides, the inhibitory constant (Ki) in assay [1] was determined as 0.117 µM.

`CN1C(=O)/C(=C2\S/C(=N/c3ccc(S(N)(=O)=O)cc3)NC2=O)c2ccccc21`: the IC50 in assay [2] was 163 µM; in assay [3], 51.9 µM. In assay [1], this compound returned a Ki of 0.146 µM.

For `NS(=O)(=O)c1ccc(/N=C2\NC(=O)/C(=C3/C(=O)Nc4ccc([N+](=O)[O-])cc43)S2)cc1`, the IC50 in assay [2] was 13.8 µM; in assay [3], above 200 µM. The compound also had an inhibition constant (Ki) in assay [1] of 0.0341 µM.

For the compound `NS(=O)(=O)c1ccc(/N=C2\NC(=O)/C(=C3/C(=O)N(Cc4ccccc4)c4ccc(Br)cc43)S2)cc1`, the results for the IC50 in assay [2] and in assay [3] were 57.8 µM and above 200 µM, respectively. For the same compound, in assay [1], the Ki turned out to be 0.321 µM.

In the case of `NS(=O)(=O)c1ccc(/N=C2\NC(=O)/C(=C3/C(=O)Nc4ccccc43)S2)cc1`, the IC50 in assay [2] and in assay [3] was above 200 µM in each case. The inhibition constant (Ki) in assay [4] was above 10 µM; in assay [6], 0.631 µM; in assay [7], 0.023 µM; in assay [1], 0.047 µM.

`COc1cccc2c1C(=O)c1c(O)c3c(c(O)c1C2=O)C[C@@](O)(C(=O)CO)C[C@@H]3O[C@H]1C[C@H](N)[C@H](O)[C@H](C)O1` [DOXORUBICIN] came in with an IC50 in assay [2] of 3.83 µM.
